Data taken from ChEMBL document CHEMBL2203081 (Bioorg Med Chem Lett, 2012).
Active and inactive are the calls of the source. The rule behind the calls is not given here.

Columns and labels:
[1] = target: Serine/threonine-protein kinase 32B (Homo sapiens) (UniProt Q9NY57); test: Inhibition of YANK2 assessed as residual activity at 10 uM relative to control
[2] = target: Death-associated protein kinase 1 (Homo sapiens) (UniProt P53355); test: Inhibition of DAPK1 assessed as residual activity at 10 uM relative to control
Summary of the method: (§1)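 Competition kinase-binding assay (KINOMEscan) across a non-redundant panel of 329 kinases beyond the radiometric panel; residual binding expressed relative to control.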

[3] = target: Casein kinase II subunit alpha' (Homo sapiens) (UniProt P19784); test: Inhibition of CSNK2A2 assessed as residual activity at 10 uM relative to control; summary of the method: as §1
[4] = target: Casein kinase I isoform epsilon (Homo sapiens) (UniProt P49674); test: Inhibition of CSNK1E assessed as residual activity at 10 uM relative to control; summary of the method: as §1
[5] = target: Cyclin-dependent kinase 11B (Homo sapiens) (UniProt P21127); test: Inhibition of CDC2L1 assessed as residual activity at 10 uM relative to control
[6] = target: Serine/threonine-protein kinase SIK2 (Homo sapiens) (UniProt Q9H0K1); test: Inhibition of SIK2 assessed as residual activity at 10 uM relative to control
[7] = target: Mitogen-activated protein kinase 9 (Homo sapiens) (UniProt P45984); test: Inhibition of JNK2 assessed as residual activity at 1 uM
Summary of the method: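 Radioactivity-based enzymatic activity assay of the named kinase, run as part of a 131-kinase specificity panel at the National Centre for Protein Kinase Profiling (Dundee). Residual activity was read at the stated single inhibitor concentration.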

[8] = target: Mitogen-activated protein kinase kinase kinase kinase 3 (Homo sapiens) (UniProt Q8IVH8); test: Inhibition of MAP4K3 assessed as residual activity at 10 uM relative to control
[9] = target: Mitogen-activated protein kinase kinase kinase 4 (Homo sapiens) (UniProt Q9Y6R4); test: Inhibition of MAP3K4 assessed as residual activity at 10 uM relative to control
[10] = target: Inhibitor of nuclear factor kappa-B kinase subunit alpha (Homo sapiens) (UniProt O15111); test: Inhibition of IKK-alpha assessed as residual activity at 10 uM relative to control
[11] = target: Serine/threonine-protein kinase RIO2 (Homo sapiens) (UniProt Q9BVS4); test: Inhibition of RIOK2 assessed as residual activity at 10 uM relative to control
Mus musculus [12] = test: Inhibition of LRRK2 in mouse assessed as inhibition of Ser935 autophosphorylation in spleen at 100 mg/kg, ip by immunoblot method; format: functional, organism-based; design: dose 100 mg/kg
[13] = target: Casein kinase I isoform delta (Homo sapiens) (UniProt P48730); test: Inhibition of CK1d assessed as residual activity at 1 uM
Summary of the method: (§2)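 Radioactivity-based enzymatic assay against a panel of 131 kinases (Dundee profiling). Activity remaining was measured with compound present at the stated concentration.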

[14] = target: Angiopoietin-1 receptor (Homo sapiens) (UniProt Q02763); test: Inhibition of TIE2 assessed as residual activity at 10 uM
[15] = Inhibition of PHK assessed as residual activity at 10 uM
[16] = target: Mitogen-activated protein kinase 14 (Homo sapiens) (UniProt Q16539); test: Inhibition of p38a MAPK assessed as residual activity at 10 uM
[17] = Inhibition of FLT3 ITD mutant assessed as residual activity at 10 uM relative to control
[18] = target: Receptor-type tyrosine-protein kinase FLT3 (Homo sapiens) (UniProt P36888); test: Inhibition of FLT3 assessed as residual activity at 10 uM relative to control
[19] = target: Ephrin type-B receptor 4 (Homo sapiens) (UniProt P54760); test: Inhibition of EPH-B4 assessed as residual activity at 10 uM; summary of the method: as §2
[20] = target: T1, Ephrin type-B receptor 3 (Homo sapiens) (UniProt P54753); test: Inhibition of EPH-B3 assessed as residual activity at 10 uM
T1 sequence (whole entry): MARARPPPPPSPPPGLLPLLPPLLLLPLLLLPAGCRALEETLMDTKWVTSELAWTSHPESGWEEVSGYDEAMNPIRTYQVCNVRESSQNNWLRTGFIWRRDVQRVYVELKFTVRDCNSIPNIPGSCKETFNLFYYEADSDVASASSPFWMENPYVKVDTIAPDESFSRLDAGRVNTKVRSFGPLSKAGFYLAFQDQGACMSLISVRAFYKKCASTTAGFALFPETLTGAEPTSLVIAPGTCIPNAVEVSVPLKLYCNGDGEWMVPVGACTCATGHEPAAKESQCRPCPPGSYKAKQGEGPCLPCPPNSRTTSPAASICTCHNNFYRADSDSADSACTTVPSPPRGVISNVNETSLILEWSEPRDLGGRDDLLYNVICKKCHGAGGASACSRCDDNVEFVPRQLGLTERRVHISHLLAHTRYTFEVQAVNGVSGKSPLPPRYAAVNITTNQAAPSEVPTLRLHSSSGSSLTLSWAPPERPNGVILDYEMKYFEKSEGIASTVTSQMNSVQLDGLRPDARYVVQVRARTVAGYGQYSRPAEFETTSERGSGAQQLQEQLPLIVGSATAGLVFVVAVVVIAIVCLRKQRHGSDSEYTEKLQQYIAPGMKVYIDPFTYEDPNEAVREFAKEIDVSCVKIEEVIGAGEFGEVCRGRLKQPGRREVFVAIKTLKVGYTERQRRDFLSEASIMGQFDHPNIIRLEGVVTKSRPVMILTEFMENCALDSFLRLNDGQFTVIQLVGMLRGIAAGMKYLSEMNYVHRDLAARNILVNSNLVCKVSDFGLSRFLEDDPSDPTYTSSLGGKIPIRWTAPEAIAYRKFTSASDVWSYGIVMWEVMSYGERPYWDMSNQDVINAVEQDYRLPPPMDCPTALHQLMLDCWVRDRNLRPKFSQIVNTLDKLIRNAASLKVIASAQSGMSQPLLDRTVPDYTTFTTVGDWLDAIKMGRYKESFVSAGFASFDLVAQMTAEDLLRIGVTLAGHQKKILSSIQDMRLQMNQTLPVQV
Summary of the method: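 Standard radioactivity-based enzymatic kinase assays on a 131-kinase panel run by the Dundee profiling service; residual kinase activity recorded.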

[21] = target: Protein-tyrosine kinase 6 (Homo sapiens) (UniProt Q13882); test: Inhibition of BRK assessed as residual activity at 10 uM; summary of the method: as §2
Mus musculus [22] = test: Oral bioavailability in Swiss albino mouse at 10 mg/kg; format: ADME, organism-based; conditions: in vivo
[23] = target: Tyrosine-protein kinase SYK (Homo sapiens) (UniProt P43405); test: Inhibition of SYK assessed as residual activity at 1 uM
[24] = target: Myosin light chain kinase family member 4 (Homo sapiens) (UniProt Q86YV6); test: Inhibition of MYLK4 assessed as residual activity at 10 uM relative to control
[25] = target: Mitogen-activated protein kinase kinase kinase 10 (Homo sapiens) (UniProt Q02779); test: Inhibition of MLK2 assessed as residual activity at 10 uM relative to control
[26] = target: Leucine-rich repeat serine/threonine-protein kinase 2 (Homo sapiens) (UniProt Q5S007); conditions: HEK293, 0.3 to 1 uM

Sequence of Mitogen-activated protein kinase 9 (Homo sapiens) (P45984 whole entry, looked up): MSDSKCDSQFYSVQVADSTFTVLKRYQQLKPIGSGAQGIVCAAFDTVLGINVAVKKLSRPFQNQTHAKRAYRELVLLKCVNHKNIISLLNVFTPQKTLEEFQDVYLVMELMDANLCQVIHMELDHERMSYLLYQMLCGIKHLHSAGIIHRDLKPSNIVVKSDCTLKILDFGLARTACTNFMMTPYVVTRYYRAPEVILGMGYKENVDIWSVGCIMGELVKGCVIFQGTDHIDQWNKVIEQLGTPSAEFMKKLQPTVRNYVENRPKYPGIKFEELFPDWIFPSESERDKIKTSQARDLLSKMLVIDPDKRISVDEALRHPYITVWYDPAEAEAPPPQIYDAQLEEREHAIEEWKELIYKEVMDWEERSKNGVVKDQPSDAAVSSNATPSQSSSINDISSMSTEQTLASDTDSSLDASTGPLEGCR
Sequence of Mitogen-activated protein kinase kinase kinase 4 (Homo sapiens) (Q9Y6R4 whole entry): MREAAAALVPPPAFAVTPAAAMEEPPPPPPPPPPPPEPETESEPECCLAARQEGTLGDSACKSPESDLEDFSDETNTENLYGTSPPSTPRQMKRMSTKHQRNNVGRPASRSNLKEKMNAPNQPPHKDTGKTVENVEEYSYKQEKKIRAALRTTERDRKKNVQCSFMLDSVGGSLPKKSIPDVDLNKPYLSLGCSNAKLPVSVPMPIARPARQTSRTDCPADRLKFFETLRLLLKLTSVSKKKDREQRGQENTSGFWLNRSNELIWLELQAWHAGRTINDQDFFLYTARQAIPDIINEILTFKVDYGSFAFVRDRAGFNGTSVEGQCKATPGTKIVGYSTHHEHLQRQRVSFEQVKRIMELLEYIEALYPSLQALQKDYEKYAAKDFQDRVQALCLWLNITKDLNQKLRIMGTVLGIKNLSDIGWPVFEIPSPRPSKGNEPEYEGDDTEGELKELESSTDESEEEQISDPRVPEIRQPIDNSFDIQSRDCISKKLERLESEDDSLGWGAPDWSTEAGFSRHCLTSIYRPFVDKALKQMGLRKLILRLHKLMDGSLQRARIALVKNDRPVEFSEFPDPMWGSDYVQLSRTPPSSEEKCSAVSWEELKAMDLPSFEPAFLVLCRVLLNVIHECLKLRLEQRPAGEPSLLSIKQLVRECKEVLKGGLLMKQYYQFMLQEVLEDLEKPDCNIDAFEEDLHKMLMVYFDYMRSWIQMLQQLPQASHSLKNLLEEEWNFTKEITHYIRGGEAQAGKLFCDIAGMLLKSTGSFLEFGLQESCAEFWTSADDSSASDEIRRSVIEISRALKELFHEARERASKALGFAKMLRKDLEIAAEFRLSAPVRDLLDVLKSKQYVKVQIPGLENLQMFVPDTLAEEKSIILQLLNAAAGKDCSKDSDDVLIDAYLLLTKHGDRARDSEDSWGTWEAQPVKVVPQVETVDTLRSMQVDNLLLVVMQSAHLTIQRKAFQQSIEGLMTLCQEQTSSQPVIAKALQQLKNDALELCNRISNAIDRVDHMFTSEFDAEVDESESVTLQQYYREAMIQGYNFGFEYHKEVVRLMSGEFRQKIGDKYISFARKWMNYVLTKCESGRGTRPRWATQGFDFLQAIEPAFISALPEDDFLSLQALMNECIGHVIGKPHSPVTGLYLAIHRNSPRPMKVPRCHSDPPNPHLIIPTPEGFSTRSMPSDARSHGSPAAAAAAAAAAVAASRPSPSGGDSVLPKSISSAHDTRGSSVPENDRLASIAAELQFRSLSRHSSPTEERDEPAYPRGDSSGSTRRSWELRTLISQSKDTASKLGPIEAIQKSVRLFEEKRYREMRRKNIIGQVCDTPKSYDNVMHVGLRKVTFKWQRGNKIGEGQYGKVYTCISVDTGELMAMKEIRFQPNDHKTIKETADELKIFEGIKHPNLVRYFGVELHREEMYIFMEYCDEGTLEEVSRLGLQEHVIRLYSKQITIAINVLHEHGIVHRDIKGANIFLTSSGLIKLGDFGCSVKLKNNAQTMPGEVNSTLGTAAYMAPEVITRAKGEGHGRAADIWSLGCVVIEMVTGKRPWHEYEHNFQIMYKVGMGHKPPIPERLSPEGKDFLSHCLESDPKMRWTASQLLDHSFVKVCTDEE
Sequence of Ephrin type-B receptor 4 (Homo sapiens) (P54760 whole entry): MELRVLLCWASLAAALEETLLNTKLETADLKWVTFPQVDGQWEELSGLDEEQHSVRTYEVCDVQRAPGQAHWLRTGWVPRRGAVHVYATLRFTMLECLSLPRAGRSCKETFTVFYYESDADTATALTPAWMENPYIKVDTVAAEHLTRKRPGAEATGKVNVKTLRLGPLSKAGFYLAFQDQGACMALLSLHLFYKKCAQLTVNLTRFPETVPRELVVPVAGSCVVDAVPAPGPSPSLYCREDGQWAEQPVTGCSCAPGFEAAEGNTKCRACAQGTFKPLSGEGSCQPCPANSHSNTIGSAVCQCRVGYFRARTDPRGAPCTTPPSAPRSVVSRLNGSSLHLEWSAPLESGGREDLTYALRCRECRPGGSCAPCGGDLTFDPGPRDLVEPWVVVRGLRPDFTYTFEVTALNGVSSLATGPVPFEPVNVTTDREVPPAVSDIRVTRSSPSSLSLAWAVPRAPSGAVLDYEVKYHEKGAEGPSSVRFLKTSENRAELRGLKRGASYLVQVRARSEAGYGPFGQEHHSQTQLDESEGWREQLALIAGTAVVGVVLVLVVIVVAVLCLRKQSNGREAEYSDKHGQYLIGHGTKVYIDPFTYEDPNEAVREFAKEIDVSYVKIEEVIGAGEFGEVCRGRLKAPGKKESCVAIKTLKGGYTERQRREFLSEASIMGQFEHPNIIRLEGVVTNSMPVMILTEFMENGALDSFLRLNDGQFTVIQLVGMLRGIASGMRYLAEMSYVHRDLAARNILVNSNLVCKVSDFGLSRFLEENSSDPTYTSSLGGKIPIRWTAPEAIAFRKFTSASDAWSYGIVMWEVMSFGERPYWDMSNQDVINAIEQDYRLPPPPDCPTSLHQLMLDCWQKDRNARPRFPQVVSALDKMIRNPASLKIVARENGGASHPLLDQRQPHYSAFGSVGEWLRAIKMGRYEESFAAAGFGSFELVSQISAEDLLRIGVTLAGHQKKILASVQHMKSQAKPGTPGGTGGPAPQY
Sequence of Casein kinase I isoform epsilon (Homo sapiens) (P49674 whole entry, looked up, canonical isoform): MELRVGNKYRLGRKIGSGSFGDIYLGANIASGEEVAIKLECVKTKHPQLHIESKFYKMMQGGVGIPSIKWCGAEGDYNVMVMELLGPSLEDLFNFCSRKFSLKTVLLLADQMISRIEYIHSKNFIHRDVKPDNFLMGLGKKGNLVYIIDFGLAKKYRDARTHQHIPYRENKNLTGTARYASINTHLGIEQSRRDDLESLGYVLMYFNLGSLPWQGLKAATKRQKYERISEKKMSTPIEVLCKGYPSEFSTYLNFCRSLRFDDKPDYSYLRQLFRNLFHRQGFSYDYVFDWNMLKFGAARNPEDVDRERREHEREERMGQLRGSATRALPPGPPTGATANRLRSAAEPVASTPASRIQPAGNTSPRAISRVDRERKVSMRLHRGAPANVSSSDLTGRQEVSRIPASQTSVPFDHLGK
Sequence of Mitogen-activated protein kinase kinase kinase kinase 3 (Homo sapiens) (Q8IVH8 whole entry): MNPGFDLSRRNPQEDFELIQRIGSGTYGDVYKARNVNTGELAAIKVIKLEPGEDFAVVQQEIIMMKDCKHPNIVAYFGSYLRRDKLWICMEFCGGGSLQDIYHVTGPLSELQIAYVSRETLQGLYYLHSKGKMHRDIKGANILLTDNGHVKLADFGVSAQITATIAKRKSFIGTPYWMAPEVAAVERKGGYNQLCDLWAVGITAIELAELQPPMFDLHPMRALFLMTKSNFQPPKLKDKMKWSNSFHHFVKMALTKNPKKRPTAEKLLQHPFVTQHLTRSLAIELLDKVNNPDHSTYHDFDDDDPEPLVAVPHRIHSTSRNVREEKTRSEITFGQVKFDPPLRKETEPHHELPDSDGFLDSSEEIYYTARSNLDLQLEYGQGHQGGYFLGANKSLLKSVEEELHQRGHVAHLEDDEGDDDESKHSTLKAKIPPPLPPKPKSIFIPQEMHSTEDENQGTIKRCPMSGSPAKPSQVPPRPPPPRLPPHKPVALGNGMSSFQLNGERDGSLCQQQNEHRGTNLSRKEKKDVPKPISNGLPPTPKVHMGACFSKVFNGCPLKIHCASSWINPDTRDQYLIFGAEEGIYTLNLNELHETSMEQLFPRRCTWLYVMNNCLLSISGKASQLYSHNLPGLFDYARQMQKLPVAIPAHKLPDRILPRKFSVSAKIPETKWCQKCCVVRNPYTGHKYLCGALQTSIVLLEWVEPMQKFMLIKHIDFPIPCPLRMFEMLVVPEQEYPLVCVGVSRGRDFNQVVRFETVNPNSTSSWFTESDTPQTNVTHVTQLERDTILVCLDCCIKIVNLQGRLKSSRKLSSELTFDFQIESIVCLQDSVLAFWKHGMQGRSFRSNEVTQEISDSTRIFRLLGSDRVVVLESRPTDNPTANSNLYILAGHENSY
Sequence of Serine/threonine-protein kinase RIO2 (Homo sapiens) (Q9BVS4 whole entry, looked up): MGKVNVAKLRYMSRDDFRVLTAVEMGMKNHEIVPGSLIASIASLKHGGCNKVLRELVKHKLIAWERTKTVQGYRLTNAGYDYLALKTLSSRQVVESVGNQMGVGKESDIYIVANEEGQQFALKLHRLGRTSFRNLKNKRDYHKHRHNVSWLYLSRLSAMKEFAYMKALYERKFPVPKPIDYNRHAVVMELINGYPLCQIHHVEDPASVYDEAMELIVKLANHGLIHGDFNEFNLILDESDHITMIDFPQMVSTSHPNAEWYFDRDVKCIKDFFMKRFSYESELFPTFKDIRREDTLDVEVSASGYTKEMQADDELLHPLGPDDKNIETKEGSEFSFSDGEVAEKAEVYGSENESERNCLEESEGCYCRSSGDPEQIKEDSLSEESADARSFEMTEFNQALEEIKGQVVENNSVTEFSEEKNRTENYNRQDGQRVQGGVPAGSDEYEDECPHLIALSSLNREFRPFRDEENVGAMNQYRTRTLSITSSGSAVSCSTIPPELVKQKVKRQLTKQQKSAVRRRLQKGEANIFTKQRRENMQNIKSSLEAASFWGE

In the case of O=C(Nc1cccnc1)c1cc(-c2ccnc(F)c2)ccc1OCc1ccccc1, the Activity [1] was 79%, the Activity [2] was 40% and the Activity [3] was 70%. For the same compound, the Activity [4] was 31%, the Activity [5] was 67% and the Activity [6] was 26%. It also gave an Activity [7] of 107%, an Activity [8] of 60% and an Activity [9] of 80%. The Activity [10] was 58%, the Activity [11] was 41% and the inhibition (Mus musculus [12]) was “Active”. It also gave an Activity [13] of 107%, an Activity [14] of 133% and an Activity [15] of 75%. For the same compound, the Activity [16] was 102%, the Activity [17] was 16% and the Activity [18] was 66%. The Activity [19] was 108%, the Activity [20] was 113% and the Activity [21] was 101%. For the same compound, the F (Mus musculus [22]) was 12.2%, the Activity [23] was 115% and the Activity [24] was 80%. For the same compound, the Activity [25] was 77% and the inhibition [26] was “Active”.
